Experimental data from ChEMBL document CHEMBL3616436, “Synthesis, cytotoxicity and antimicrobial activity of thiourea derivatives incorporating 3-(trifluoromethyl)phenyl moiety” (Eur J Med Chem, 2015).
≈ marks a conversion by molar mass, not a printed value. Calls of active or inactive are those of the source. No cut-off for these calls is given here.

Tests used:
[1] = Antiviral activity against Bovine viral diarrhea virus 1-NADL ATCC VR-534 infected in MDBK cells assessed as protection against virus-induced cytopathogenicity after 3 to 4 days by MTT assay; assay type: functional, cell-based; conditions: Bovine viral diarrhea virus isolates and strains, ATCC VR-534, MDBK
Method in brief: (§1)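 Cells seeded in 96-well plates (BHK 5x10^4, MDBK 3x10^4 cells/well), grown overnight to confluence, infected at m.o.i. 0.01 (BHK for Reo-1, MDBK for BVDV); serial compound dilutions in maintenance medium with 0.5% inactivated FBS added after 1 h; viability by MTT after 3–4 days at 37°C; EC50 for 50% protection by linear regression.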

CCRF-SB = assay: Cytotoxicity against human CCRF-SB cells after 96 hrs by MTT assay; assay type: functional
Method in brief: (§2)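 Leukaemia/lymphoma lines seeded at 1×10^5 cells/ml in RPMI-1640 with 10% FCS and penicillin/streptomycin; incubated with serial dilutions at 37°C, 5% CO2; viability by MTT after 96 h; value is concentration reducing proliferation by 50%, with untreated controls undergoing at least three rounds of multiplication.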

Coxsackievirus B5 = assay: Antiviral activity against Human coxsackievirus B5 ATCC VR-29 infected in African green monkey Vero 76 cells assessed as reduction of virus-plaque formation after 3 days by crystal violet staining; assay type: functional, organism-based; conditions: Enterovirus B, ATCC VR-29, Vero, 72 h
Method in brief: (§3)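 Plaque reduction: Vero-76 at 2x10^5 cells/well grown to confluent monolayers, infected 2 h at 50–100 PFU/well; after removing unadsorbed virus, overlay of D-MEM, 1% inactivated FBS, 0.75% methylcellulose with or without serial compound dilutions; 3 days at 37°C, fixed and stained with crystal violet in 50% ethanol, plaques counted; EC50 by linear regression.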

[2] = system: Staphylococcus epidermidis; assay: Antimicrobial activity against Staphylococcus epidermidis ATCC 35984 at 400 ug after 18 hrs by disc-diffusion method; assay type: functional; conditions: ATCC 35984, 18 h, read-out: IZ
Method in brief: (§4)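 Disc diffusion on Mueller-Hinton II agar per CLSI; 9 mm paper discs loaded with 400 µg compound from DMSO solution, dried, placed on agar; growth inhibition zone diameter read after 18 h at 35°C.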

[3] = Cytotoxicity against BHK cells assessed as cell viability after 48 to 96 hrs by MTT assay; assay type: cell-based, Mesocricetus auratus; conditions: hamster
Micrococcus luteus [4] = assay: Antimicrobial activity against Micrococcus luteus ATCC 9341 at 400 ug after 18 hrs by disc-diffusion method; assay type: functional; conditions: ATCC 9341, 18 h, read-out: IZ; method in brief: as §4
Staphylococcus aureus [5] = assay: Antimicrobial activity against Staphylococcus aureus ATCC 29213 at 400 ug after 18 hrs by disc-diffusion method; assay type: functional; conditions: ATCC 29213, 18 h, read-out: IZ; method in brief: as §4
Yellow fever virus = assay: Antiviral activity against Yellow fever virus 17D infected in BHK cells assessed as protection against virus-induced cytopathogenicity after 3 to 4 days by MTT assay; assay type: functional, cell-based
[6] = system: Vesicular stomatitis virus; assay: Antiviral activity against Vesicular stomatitis virus ATCC VR 1540 infected in African green monkey Vero 76 cells assessed as reduction of virus-plaque formation after 2 days by crystal violet staining; assay type: functional, organism-based; conditions: ATCC VR 1540, Vero, 48 h
[7] = Cytotoxicity against bovine MDBK cells assessed as cell viability after 48 to 96 hrs by MTT assay; assay type: cell-based, Bos taurus; conditions: cattle
[8] = Cytotoxicity against human MT4 cells; assay type: cell-based
Staphylococcus aureus [9] = assay: Antimicrobial activity against Staphylococcus aureus ATCC 25923 after 18 hrs by twofold serial microdilution method; assay type: functional; conditions: ATCC 25923, 18 h
[10] = system: Mammalian orthoreovirus 1; assay: Antiviral activity against Reovirus type-1 ATCC VR-214 infected in BHK cells assessed as protection against virus-induced cytopathogenicity after 3 to 4 days by MTT assay; assay type: functional, cell-based; conditions: Mammalian orthoreovirus 1, ATCC VR-214, BHK; method in brief: as §1
[11] = system: Staphylococcus epidermidis; assay: Antimicrobial activity against Staphylococcus epidermidis ATCC 35984 after 18 hrs by twofold serial microdilution method; assay type: functional; conditions: ATCC 35984, 18 h
[12] = system: Staphylococcus epidermidis; assay: Antimicrobial activity against Staphylococcus epidermidis ATCC 12228 at 400 ug after 18 hrs by disc-diffusion method; assay type: functional; conditions: ATCC 12228, 18 h, read-out: IZ; method in brief: as §4
Vaccinia virus = assay: Antiviral activity against Human Vaccinia virus ATCC VR-1549 infected in African green monkey Vero 76 cells assessed as reduction of virus-plaque formation after 3 days by crystal violet staining; assay type: functional, organism-based; conditions: Orthopoxvirus vaccinia, ATCC VR-1549, Vero, 72 h
[13] = system: Mycobacterium tuberculosis; assay: Antimycobacterial activity against drug-sensitive Mycobacterium tuberculosis Spec. 192; assay type: functional
Method in brief: (§5)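 Classical test-tube successive-dilution method in Youmans' modification of Proskauer and Beck liquid medium with 10% bovine serum. Inoculum came from 14-day cultures. DMSO stock was 10 mg/mL, diluted geometrically in medium. Tubes were incubated at 37 °C. Concentrations tested were 3.1, 6.2, 12.5, 25, 50 and 100 µg/ml. MIC is the minimum concentration inhibiting growth relative to compound-free tubes.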

WIL2-NS = assay: Cytotoxicity against human WIL2-NS cells after 96 hrs by MTT assay; assay type: functional; method in brief: as §2
Micrococcus luteus [14] = assay: Antimicrobial activity against Micrococcus luteus ATCC 10240 at 400 ug after 18 hrs by disc-diffusion method; assay type: functional; conditions: ATCC 10240, 18 h, read-out: IZ; method in brief: as §4
[15] = system: Human immunodeficiency virus 1; assay: Antiviral activity against HIV1 3B infected in human MT4 cells assessed as protection against virus-induced cytopathogenicity by MTT assay; assay type: functional, organism-based; conditions: Human immunodeficiency virus 1, 3B
CCRF-CEM = assay: Cytotoxicity against human CCRF-CEM cells after 96 hrs by MTT assay; assay type: functional; method in brief: as §2
Staphylococcus aureus [16] = assay: Antimicrobial activity against Staphylococcus aureus ATCC 29213 after 18 hrs by twofold serial microdilution method; assay type: functional; conditions: ATCC 29213, 18 h
[17] = system: Staphylococcus epidermidis; assay: Antimicrobial activity against Staphylococcus epidermidis ATCC 12228 after 18 hrs by twofold serial microdilution method; assay type: functional; conditions: ATCC 12228, 18 h
Enterococcus hirae = assay: Antimicrobial activity against Enterococcus hirae ATCC 10541 at 400 ug after 18 hrs by disc-diffusion method; assay type: functional; method in brief: as §4
Bacillus cereus = assay: Antimicrobial activity against Bacillus cereus ATCC 11778 at 400 ug after 18 hrs by disc-diffusion method; assay type: functional; conditions: ATCC 11778, 18 h, read-out: IZ; method in brief: as §4
Human alphaherpesvirus 1 = assay: Antiviral activity against Human herpesvirus 1 KOS ATCC VR-1493 infected in African green monkey Vero 76 cells assessed as reduction of virus-plaque formation after 3 days by crystal violet staining; assay type: functional, organism-based; conditions: Human alphaherpesvirus 1, KOS ATCC VR1493, Vero, 72 h; method in brief: as §3
Staphylococcus aureus [18] = assay: Antimicrobial activity against Staphylococcus aureus NCTC 4163 after 18 hrs by twofold serial microdilution method; assay type: functional; conditions: NCTC 4163, 18 h
Staphylococcus aureus [19] = assay: Antimicrobial activity against Staphylococcus aureus ATCC 6538 at 400 ug after 18 hrs by disc-diffusion method; assay type: functional; conditions: ATCC 6538, 18 h, read-out: IZ; method in brief: as §4
Staphylococcus aureus [20] = assay: Antimicrobial activity against Staphylococcus aureus ATCC 6538 after 18 hrs by twofold serial microdilution method; assay type: functional; conditions: ATCC 6538, 18 h
[21] = Cytotoxicity against African green monkey Vero 76 cells assessed as cell viability after 48 to 96 hrs by crystal violet staining; assay type: cell-based; conditions: chlorocebus sabaeus
Poliovirus 1 = assay: Antiviral activity against Poliovirus type 1 ATCC VR-1562 infected in African green monkey Vero 76 cells assessed as reduction of virus-plaque formation after 2 days by crystal violet staining; assay type: functional, organism-based; conditions: Enterovirus C, ATCC VR-1562, Vero, 48 h
[22] = system: Mycobacterium tuberculosis; assay: Antimycobacterial activity against Mycobacterium tuberculosis H37Rv ATCC 25618; assay type: functional; method in brief: as §5
Proteus vulgaris = assay: Antimicrobial activity against Proteus vulgaris NCTC 4635 at 400 ug after 18 hrs by disc-diffusion method; assay type: functional; method in brief: as §4
Enterococcus faecalis = assay: Antimicrobial activity against Enterococcus faecalis ATCC 29212 at 400 ug after 18 hrs by disc-diffusion method; assay type: functional; method in brief: as §4
Staphylococcus aureus [23] = assay: Antimicrobial activity against Staphylococcus aureus NCTC 4163 at 400 ug after 18 hrs by disc-diffusion method; assay type: functional; conditions: NCTC 4163, 18 h, read-out: IZ; method in brief: as §4
Staphylococcus aureus [24] = assay: Antimicrobial activity against Staphylococcus aureus ATCC 25923 at 400 ug after 18 hrs by disc-diffusion method; assay type: functional; conditions: ATCC 25923, 18 h, read-out: IZ; method in brief: as §4
Bacillus subtilis = assay: Antimicrobial activity against Bacillus subtilis ATCC 6633 at 400 ug after 18 hrs by disc-diffusion method; assay type: functional; conditions: ATCC 6633, 18 h, read-out: IZ; method in brief: as §4

Compound	EC50 [1] [µM]	CC50 (CCRF-SB) [µM]	EC50 (Coxsackievirus B5) [µM]	zone of inhibition at 400 µg/disc [2] [mm]	CC50 [3] [µM]	zone of inhibition at 400 µg/disc (Micrococcus luteus [4]) [mm]	zone of inhibition at 400 µg/disc (Staphylococcus aureus [5]) [mm]	EC50 (Yellow fever virus) [µM]	EC50 [6] [µM]	CC50 [7] [µM]	CC50 [8] [µM]	MIC (Staphylococcus aureus [9]) [µg/mL]	EC50 [10] [µM]	MIC [11] [µg/mL]	zone of inhibition at 400 µg/disc [12] [mm]	EC50 (Vaccinia virus) [µM]	MIC [13] [µg/mL]	CC50 (WIL2-NS) [µM]	zone of inhibition at 400 µg/disc (Micrococcus luteus [14]) [mm]	EC50 [15] [µM]	further results
N#Cc1ccc(NC(=S)Nc2cccc(C(F)(F)F)c2)cc1	> 10	8.3	> 10	20	9.5	18	18	> 9.5	> 10	10	7	64 (≈ 199 µM)	> 9.5	64 (≈ 199 µM)	18	> 10	> 100	9.2	16	> 7	CC50 (CCRF-CEM): 8.7 µM; MIC (Staphylococcus aureus [16]): 64 µg/mL (≈ 199 µM); MIC [17]: 64 µg/mL (≈ 199 µM); inhibition zone (IZ) (Enterococcus hirae): inactive; zone of inhibition at 400 µg/disc (Bacillus cereus): 19 mm; EC50 (Human alphaherpesvirus 1): > 10 µM; MIC (Staphylococcus aureus [18]): 128 µg/mL (≈ 398 µM); zone of inhibition at 400 µg/disc (Staphylococcus aureus [19]): 22 mm; MIC (Staphylococcus aureus [20]): 64 µg/mL (≈ 199 µM); CC50 [21]: 10 µM; EC50 (Poliovirus 1): > 10 µM; MIC [22]: > 100 µg/mL; inhibition zone (IZ) (Proteus vulgaris): inactive; inhibition zone (IZ) (Enterococcus faecalis): inactive; zone of inhibition at 400 µg/disc (Staphylococcus aureus [23]): 20 mm; zone of inhibition at 400 µg/disc (Staphylococcus aureus [24]): 19 mm; zone of inhibition at 400 µg/disc (Bacillus subtilis): 19 mm
FC(F)(F)c1cccc(NC(=S)Nc2cccc(Cl)c2)c1	> 19	9.6	> 20	26	9.5	30	27	> 9.5	> 20	19	10	32 (≈ 96.7 µM)	> 9.5	64 (≈ 193 µM)	28	> 20	100 (≈ 302 µM)	11	27	> 10	CC50 (CCRF-CEM): 9.1 µM; MIC (Staphylococcus aureus [16]): 32 µg/mL (≈ 96.7 µM); MIC [17]: 32 µg/mL (≈ 96.7 µM); inhibition zone (IZ) (Enterococcus hirae): inactive; zone of inhibition at 400 µg/disc (Bacillus cereus): 23 mm; EC50 (Human alphaherpesvirus 1): > 20 µM; MIC (Staphylococcus aureus [18]): 32 µg/mL (≈ 96.7 µM); zone of inhibition at 400 µg/disc (Staphylococcus aureus [19]): 29 mm; MIC (Staphylococcus aureus [20]): 32 µg/mL (≈ 96.7 µM); CC50 [21]: 20 µM; EC50 (Poliovirus 1): > 20 µM; MIC [22]: 100 µg/mL (≈ 302 µM); inhibition zone (IZ) (Proteus vulgaris): inactive; zone of inhibition at 400 µg/disc (Enterococcus faecalis; ATCC 29212, 18 h, read-out: IZ): 20 mm; zone of inhibition at 400 µg/disc (Staphylococcus aureus [23]): 29 mm; zone of inhibition at 400 µg/disc (Staphylococcus aureus [24]): 27 mm; zone of inhibition at 400 µg/disc (Bacillus subtilis): 26 mm
O=[N+]([O-])c1ccc(NC(=S)Nc2cccc(C(F)(F)F)c2)cc1	> 10	8.2	> 10	12	9.5	13	16	> 9.5	> 10	10	9.2	128 (≈ 375 µM)	> 9.5	64 (≈ 188 µM)	13	> 10	> 100	9.4	13	> 9.2	CC50 (CCRF-CEM): 8.7 µM; MIC (Staphylococcus aureus [16]): 64 µg/mL (≈ 188 µM); MIC [17]: 64 µg/mL (≈ 188 µM); zone of inhibition at 400 µg/disc (Enterococcus hirae; ATCC 10541, 18 h, read-out: IZ): 13 mm; zone of inhibition at 400 µg/disc (Bacillus cereus): 15 mm; EC50 (Human alphaherpesvirus 1): > 10 µM; MIC (Staphylococcus aureus [18]): 128 µg/mL (≈ 375 µM); zone of inhibition at 400 µg/disc (Staphylococcus aureus [19]): 15 mm; MIC (Staphylococcus aureus [20]): 64 µg/mL (≈ 188 µM); CC50 [21]: 10 µM; EC50 (Poliovirus 1): > 10 µM; MIC [22]: 50 µg/mL (≈ 146 µM); inhibition zone (IZ) (Proteus vulgaris): inactive; inhibition zone (IZ) (Enterococcus faecalis): inactive; zone of inhibition at 400 µg/disc (Staphylococcus aureus [23]): 16 mm; zone of inhibition at 400 µg/disc (Staphylococcus aureus [24]): 20 mm; zone of inhibition at 400 µg/disc (Bacillus subtilis): 15 mm
